Structures are written as SMILES.

The test system of data set [1] is MT4. Nature of the data set: 90% inhibition of HIV replication in MT-4 cells. Format: functional, Homo sapiens. The method in brief: (§1)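 HIV-1-infected MT-4 cells (MOI 0.2-0.5; cells at 2 × 10^6 cells/mL, viability >90%) in RPMI-1640 with 10% FBS, L-glutamine, gentamycin and lincomycin. Cultured 3 days with compound at 0.001-100 µg/mL, triplicate per dose. Replication measured as p24 antigen by immunoassay.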

In data set [2] the test system is MT4. As to the kind of experiment: 50% inhibition of MT-4 cell proliferation. Format: functional. To be noted: Homo sapiens, read-out: CD50 (the source's name). The method in brief: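 MT-4 cells in RPMI-1640 with 10% FBS, cultured 3 days with compound at 0.001-200 µg/mL, triplicate per dose. Cell concentration and viability measured by trypan blue dye exclusion, and CD50 calculated.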

Data set [3] is described as follows: Half life for the hydrolysis of compound in human blood serum. The class given is ADME, cell-free, Plasma.
Data set [4] has as its system MT4. As to the kind of experiment: 50% inhibition of HIV replication in MT-4 cells. The class given is functional. Conditions: Homo sapiens, read-out: ID50 (the source's name). The procedure, abridged:
as §1

Data set [5] in a line: Half life for hydrolysis of compound in phosphate buffer of pH 7.2 at 20 degree C. The class given is ADME.
In data set [6] the test system is MT4. As to the kind of experiment: Ratio of CD50 to ID50 was determined. The class given is functional, Homo sapiens.

What is called half-life is how long it takes for the measured level to halve. Read a high half-life as slow decline. On to `CCOP(=O)(CC(N)=O)OCC1C=CC(n2cc(C)c(=O)[nH]c2=O)O1` (stereo not drawn), for which the ID90 with MT4 [1] was found to be 18.8 µM. In addition, the CC50 in the data set on MT4 [2] was 268 µM. The half-life in data set [3] and in data set [5] was above 24 h each time. The IC50 with MT4 [4] is 5.4 µM. Also, the IS in the data set on MT4 [6] was found to be 49.6.

On to `CCOP(=O)(CC(N)=O)OCC1OC(n2cc(C)c(=O)[nH]c2=O)CC1N=[N+]=[N-]` (stereo not drawn), for which the ID90 with MT4 [1] was determined as 1.68 µM. Also, the CC50 with MT4 [2] was found to be 456 µM. Moreover, in the data set with MT4 [4], the IC50 stood at 0.29 µM. In data set [5], this compound had a half-life above 20 h. Also, the IS in the data set with MT4 [6] is 1573.

As for `CCOP(=O)(OCC1OC(n2cc(C)c(=O)[nH]c2=O)CC1N=[N+]=[N-])C(N)=O` (stereo not drawn), in the data set on MT4 [1], the ID90 came to 0.019 µM. In addition, the CC50 in the data set with MT4 [2] was 249 µM. The half-life was 0.117 h in data set [3] and 2.5 h in data set [5]. Besides, the IC50 in the data set on MT4 [4] came out at 0.002 µM. The IS with MT4 [6] was 124300.

With `CCOC(=O)CP(=O)(OCC1C=CC(n2cc(C)c(=O)[nH]c2=O)O1)OC1CCCCC1` (stereo not drawn), the CC50 with MT4 [2] was found to be 131 µM. Further, the IC50 in the data set with MT4 [4] is above 10 µM. Moreover, in the data set on MT4 [6], the IS is below 13.

Regarding `CCOP(=O)(OCC1C=CC(n2cc(C)c(=O)[nH]c2=O)O1)C(=O)NCCc1ccccc1` (stereo not drawn), the CC50 with MT4 [2] was found to be 66.9 µM. In addition, the IC50 in the data set with MT4 [4] stood at 0.043 µM. For the same compound, in data set [5], the half-life is above 20 h. In addition, the IS in the data set on MT4 [6] is listed as 1555.

In the data set on MT4 [1], `CCOC(=O)P(=O)(OCC)OCC1OC(n2cc(C)c(=O)[nH]c2=O)CC1N=[N+]=[N-]` (stereo not drawn) registered an ID90 of 0.016 µM. Also, the CC50 with MT4 [2] worked out at 116 µM. In addition, the IC50 with MT4 [4] came to 0.0071 µM. The half-life in data set [5] stood at 0.167 h. Moreover, the IS in the data set on MT4 [6] came to 16338.

The compound `CCOP(=O)(OCC1C=CC(n2cc(C)c(=O)[nH]c2=O)O1)C(N)=O` (stereo not drawn) showed an ID90 in the data set with MT4 [1] of 7.21 µM. Moreover, the CC50 with MT4 [2] amounted to 214 µM. Also, the half-life is 0.35 h in data set [3] and 7 h in data set [5]. The IC50 in the data set with MT4 [4] turned out to be 0.03 µM. In addition, the IS in the data set on MT4 [6] turned out to be 7143.

On to `CCOC(=O)P(=O)(OCC)OCC1C=CC(n2cc(C)c(=O)[nH]c2=O)O1` (stereo not drawn), for which the ID90 with MT4 [1] turned out to be 21.7 µM. Besides, the CC50 in the data set with MT4 [2] worked out at 136 µM. For the same compound, the IC50 in the data set on MT4 [4] was 0.23 µM. In addition, the half-life in data set [5] is 0.5 h. Also, the IS in the data set on MT4 [6] came to 591.

In the data set on MT4 [1], `CCOC(=O)CP(=O)(OCC1OC(n2cc(C)c(=O)[nH]c2=O)CC1N=[N+]=[N-])OC1CCCCC1` (stereo not drawn) gave an ID90 of 1.4 µM. For the same compound, the CC50 in the data set on MT4 [2] worked out at 280 µM. Moreover, the IC50 in the data set on MT4 [4] is 0.4 µM. The same compound yielded a half-life in data set [5] above 8 h. For the same compound, the IS in the data set on MT4 [6] was found to be 700.

Regarding `CCOC(=O)CP(=O)(OCC)OCC1OC(n2cc(C)c(=O)[nH]c2=O)CC1N=[N+]=[N-]` (stereo not drawn), the CC50 in the data set with MT4 [2] was above 224 µM. Besides, in the data set with MT4 [4], the IC50 was 0.23 µM. Besides, the IS in the data set with MT4 [6] is above 974.

`CCOP(=O)(OCC1OC(n2cc(C)c(=O)[nH]c2=O)CC1N=[N+]=[N-])C(=O)NC` (stereo not drawn) showed an ID90 with MT4 [1] of 0.0072 µM. In addition, the CC50 with MT4 [2] was found to be 113 µM. In the data set on MT4 [4], the IC50 amounted to 0.00024 µM. The same compound showed a half-life in data set [5] of 6 h. The IS with MT4 [6] came out at 470416.

Consider `CCOP(=O)(OCC1C=CC(n2cc(C)c(=O)[nH]c2=O)O1)C(=O)NC` (stereo not drawn), for which the ID90 with MT4 [1] came to 0.27 µM. Moreover, the CC50 with MT4 [2] worked out at 85.7 µM. In addition, in the data set with MT4 [4], the IC50 was 0.013 µM. Also, the half-life in data set [5] is 15 h. Moreover, the IS with MT4 [6] is given as 6592.

Regarding `Cc1cn([C@H]2C[C@H](N=[N+]=[N-])[C@@H](CO)O2)c(=O)[nH]c1=O` [ZIDOVUDINE], in the data set on MT4 [1], the ID90 turned out to be 0.75 µM. Further, the CC50 in the data set on MT4 [2] was determined as 188 µM. Further, the IC50 in the data set on MT4 [4] was found to be 0.017 µM. Moreover, in the data set on MT4 [6], the IS stood at 11029.

Consider `CCOC(=O)CP(=O)(OCC)OCC1C=CC(n2cc(C)c(=O)[nH]c2=O)O1` (stereo not drawn), for which the CC50 in the data set with MT4 [2] worked out at 136 µM. Also, in the data set on MT4 [4], the IC50 was above 10 µM. The same compound registered a half-life in data set [5] above 8 h. Moreover, in the data set with MT4 [6], the IS is recorded as below 13.

On to `CCOP(=O)(OCC1OC(n2cc(C)c(=O)[nH]c2=O)CC1N=[N+]=[N-])C(=O)NCCc1ccccc1` (stereo not drawn), for which the CC50 in the data set with MT4 [2] stood at 177 µM. In the data set on MT4 [4], the IC50 was 0.009 µM. Besides, the half-life in data set [5] was 10 h. Further, the IS with MT4 [6] is 19711.

Turning to `Cc1cn([C@H]2C=C[C@@H](CO)O2)c(=O)[nH]c1=O` [STAVUDINE], the ID90 in the data set with MT4 [1] stood at 23.8 µM. For the same compound, in the data set with MT4 [4], the IC50 turned out to be 0.24 µM. The IS with MT4 [6] was determined as 1308.

Source of the values: ChEMBL document CHEMBL1149185, “Uncharged AZT and D4T derivatives of phosphonoformic and phosphonoacetic acids as anti-HIV pronucleosides” (J Med Chem, 2004).
